Data: PMC3991427 (Angewandte Chemie (International ed. in English), 2014)

System: MCF-7 breast cancer cells
Format: cell-based
Settings: broad compound screen at 10 μM, compared with (+)-21
Outline: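 Single-concentration screen: each test compound at 10 μM, run in parallel against MCF-7 breast cancer cells and non-tumorigenic MCF-10A breast cells. The assay is proliferation-based, and the read-out is relative cell number after treatment, expressed as a percentage. Selectivity is judged by comparing the MCF-7 response with the MCF-10A response.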

| SMILES | inhibition of cell proliferation / cell growth (in words) |
| --- | --- |
| c1ccsc1 [compound 28, thiophene] | did not inhibit cell growth |
| c1ccc2sccc2c1 [compound 29, benzothiophene] | did not inhibit cell growth |
